From ChEMBL document CHEMBL1149279, “2,4,6-trisubstituted pyrimidines as a new class of selective adenosine A1 receptor antagonists” (J Med Chem, 2004)

Tests used:
[1] = target: T1, Adenosine receptor A1 (Homo sapiens) (UniProt P30542); assay: Displacement of [3H]DPCPX from human adenosine A1 receptor expressed in CHO cells at 1 uM; assay type: cell-based
T1 sequence (whole entry): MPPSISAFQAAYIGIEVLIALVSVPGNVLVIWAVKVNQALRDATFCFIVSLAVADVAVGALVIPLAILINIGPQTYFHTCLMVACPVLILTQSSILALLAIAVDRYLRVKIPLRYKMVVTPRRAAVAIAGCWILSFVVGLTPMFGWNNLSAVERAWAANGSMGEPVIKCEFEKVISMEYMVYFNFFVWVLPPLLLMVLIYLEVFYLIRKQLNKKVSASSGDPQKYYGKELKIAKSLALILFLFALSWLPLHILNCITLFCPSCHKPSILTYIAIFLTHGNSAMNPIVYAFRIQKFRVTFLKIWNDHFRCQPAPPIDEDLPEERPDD

Adenosine receptor A2a [2] = target: T2, Adenosine receptor A2a (Homo sapiens, UniProt P29274); assay: Displacement of [3H]ZM241385 from human adenosine A2A receptor expressed in HEK293 cells at 1 uM; assay type: cell-based
[3] = target: T3, Adenosine receptor A3 (Homo sapiens) (UniProt P0DMS8); assay: Displacement of [125I]AB-MECA from human adenosine A3 receptor expressed in HEK293 cells at 1 uM; assay type: cell-based
T3 sequence (whole entry): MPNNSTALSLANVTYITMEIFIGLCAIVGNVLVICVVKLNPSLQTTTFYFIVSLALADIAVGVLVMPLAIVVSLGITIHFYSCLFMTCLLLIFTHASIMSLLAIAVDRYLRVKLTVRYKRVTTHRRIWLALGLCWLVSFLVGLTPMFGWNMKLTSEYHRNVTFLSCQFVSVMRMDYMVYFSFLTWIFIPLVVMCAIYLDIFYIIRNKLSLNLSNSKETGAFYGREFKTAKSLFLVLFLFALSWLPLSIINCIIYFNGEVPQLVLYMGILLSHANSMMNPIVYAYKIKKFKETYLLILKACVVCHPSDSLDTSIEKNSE

Adenosine receptor A3 = target: T4, Adenosine receptor A3 (Homo sapiens, UniProt P0DMS8); assay: Displacement of [125I]AB-MECA from human adenosine A3 receptor expressed in HEK293 cells; assay type: cell-based
T4 sequence (P0DMS8 whole entry): T3 sequence (whole entry)

Adenosine receptor A2a [4] = target: T2, Adenosine receptor A2a; assay: Displacement of [3H]ZM-241385 from human adenosine A2A receptor expressed in HEK293 cells; assay type: cell-based
Adenosine receptor A1 = target: T5, Adenosine receptor A1 (Homo sapiens, UniProt P30542); assay: Displacement of [3H]DPCPX from human adenosine A1 receptor expressed in CHO cells; assay type: cell-based
T5 sequence (P30542 whole entry): T1 sequence (whole entry)

[5] = target: Adenosine receptors; A1 & A3 (Homo sapiens) (UniProt P30542+P0DMS8); assay: Selectivity for human adenosine A1 receptor over human adenosine A3 receptor; assay type: protein assay
[6] = target: T6, Adenosine receptor A2b (Homo sapiens) (UniProt P29275); assay: Displacement of [3H]MRS1754 from human adenosine A2B receptor expressed in CHO cells at 1 uM; assay type: cell-based
T6 sequence (whole entry): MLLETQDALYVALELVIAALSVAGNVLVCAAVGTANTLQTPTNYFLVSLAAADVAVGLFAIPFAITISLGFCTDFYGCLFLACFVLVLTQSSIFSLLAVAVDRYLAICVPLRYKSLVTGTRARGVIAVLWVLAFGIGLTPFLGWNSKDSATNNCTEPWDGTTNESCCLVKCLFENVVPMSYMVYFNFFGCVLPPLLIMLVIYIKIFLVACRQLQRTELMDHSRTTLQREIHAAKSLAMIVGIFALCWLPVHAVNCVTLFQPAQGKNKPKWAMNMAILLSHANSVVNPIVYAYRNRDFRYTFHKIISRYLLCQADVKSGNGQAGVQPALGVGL
How it was run: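 CHO cells stably transfected with human A2B supply the membranes (20 μg protein). [3H]MRS1754 at 1.2 nM final, 1 h at 25 °C in 50 mM Tris/HCl, 10 mM MgCl2, 1 mM EDTA, 0.01 w/v % CHAPS. Nonspecific binding with 1 mM NECA. Filtration and scintillation counting; % displacement at 1 μM, n = 2.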

[7] = target: T1, Adenosine receptor A1 (Homo sapiens); assay: Antagonist activity at human adenosine A1 receptor expressed in CHO cells assessed as effect on forskolin-stimulated cAMP production at 1 uM; assay type: functional, cell-based; design: scale not given: the % may be the effect or the level left; details: filed as antagonist
How it was run: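 Human A1-expressing CHO cells, 2 × 10^5/well, grown overnight; in HEPES/DMEM (pH 7.4) with adenosine deaminase 0.8 IU/mL, rolipram 50 μM and cilostamide 50 μM, 30 min at 37 °C. Then CPA 1 μM, test compound 1 μM, 10 min; forskolin 10 μM added for 15 min. Stopped with ice-cold 0.1 M HCl. cAMP measured by [3H]cAMP/PKA competition; normalized to CPA (0%) and forskolin (100%). Three independent experiments in duplicate.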

[8] = target: T1, Adenosine receptor A1 (Homo sapiens); assay: Antagonist activity at human adenosine A1 receptor expressed in CHO cells assessed as reversal of CPA-induced effect on forskolin-stimulated cAMP production at 10 uM; assay type: functional, cell-based; details: filed as antagonist

T2 sequence (P29274 whole entry): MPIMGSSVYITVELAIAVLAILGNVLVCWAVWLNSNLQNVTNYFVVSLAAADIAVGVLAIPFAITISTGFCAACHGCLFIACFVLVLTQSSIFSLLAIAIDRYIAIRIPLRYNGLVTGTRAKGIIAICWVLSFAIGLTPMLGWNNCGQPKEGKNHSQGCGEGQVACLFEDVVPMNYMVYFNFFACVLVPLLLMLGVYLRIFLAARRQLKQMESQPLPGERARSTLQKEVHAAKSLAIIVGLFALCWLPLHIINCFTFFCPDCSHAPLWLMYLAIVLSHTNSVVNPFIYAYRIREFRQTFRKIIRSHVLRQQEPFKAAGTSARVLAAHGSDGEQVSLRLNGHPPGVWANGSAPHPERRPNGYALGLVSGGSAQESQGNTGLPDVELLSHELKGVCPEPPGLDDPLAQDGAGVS

SMILES | Activity (Adenosine receptor A2a [2]) | Activity [3] | Ki (Adenosine receptor A3) | Ki (Adenosine receptor A2a [4]) | Ki (Adenosine receptor A1) | further results
CCCCCC(=O)Nc1nc(-c2ccccc2)cc(-c2ccccc2)n1 | 0% | 24% | – | – | – | Activity [1]: 28%
O=C(Nc1cc(-c2ccccc2)nc(-c2ccccc2)n1)c1ccc(Cl)cc1 | 0% | 33% | – | – | – | Activity [1]: 35%
CCCC(=O)Nc1cc(-c2ccccc2)nc(-c2ccccc2)n1 | – | – | 167 nM (antagonist) | 124 nM (antagonist) | – | –
O=C(Nc1nc(-c2ccccc2)cc(-c2ccccc2)n1)C1CCCCC1 | 31% | 9% | – | – | 119 nM (antagonist) | –
O=C(Nc1cc(-c2ccccc2)nc(-c2ccccc2)n1)c1ccccc1 | 17% | – | 1300 nM (antagonist) | – | – | Selectivity ratio [5]: 2
CC(C)(C)C(=O)Nc1cc(-c2ccccc2)nc(-c2ccccc2)n1 | 18% | 49% | – | – | – | –
CC(C)(C)C(=O)Nc1nc(-c2ccccc2)cc(-c2ccccc2)n1 | 0% | 4% | – | – | 224 nM (antagonist) | –
O=C(Nc1nc(-c2ccccc2)cc(-c2ccccc2)n1)C1CCCC1 | 11% | 39% | – | – | 11.4 nM (antagonist) | Activity [6]: 42%
O=C(Nc1nc(-c2ccccc2)cc(-c2ccccc2)n1)C1CCC1 | 33% | 18% | – | – | 107 nM (antagonist) | –
O=C(Nc1cc(-c2ccccc2)nc(-c2ccccc2)n1)C1CCCCC1 | – | 32% | – | 208 nM (antagonist) | – | –
O=C(Nc1nc(-c2ccccc2)cc(-c2ccccc2)n1)c1ccc(Cl)cc1 | 0% | – | 3280 nM (antagonist) | – | – | Activity [1]: 0%
COc1ccc(C(=O)Nc2cc(-c3ccccc3)nc(-c3ccccc3)n2)cc1 | 0% | – | 1170 nM (antagonist) | – | – | Activity [1]: 30%
CCC(CC)C(=O)Nc1nc(-c2ccccc2)cc(-c2ccccc2)n1 | 11% | 27% | – | – | 27.1 nM (antagonist) | –
CCC(=O)Nc1cc(-c2ccccc2)nc(-c2ccccc2)n1 | – | – | 22.4 nM (antagonist) | 81.9 nM (antagonist) | – | Selectivity ratio [5]: 2
CC(C)CC(=O)Nc1cc(-c2ccccc2)nc(-c2ccccc2)n1 | – | – | 447 nM (antagonist) | 157 nM (antagonist) | – | –
CC(=O)Nc1nc(-c2ccccc2)cc(-c2ccccc2)n1 | 31% | – | 237 nM (antagonist) | – | – | –
Cc1ccc(C(=O)Nc2nc(-c3ccccc3)cc(-c3ccccc3)n2)cc1 | 0% | 13% | – | – | – | Activity [1]: 37%
CCCCCC(=O)Nc1cc(-c2ccccc2)nc(-c2ccccc2)n1 | 48% | – | 392 nM (antagonist) | – | 109 nM (antagonist) | –

SMILES | Activity (Adenosine receptor A2a [2]) | Activity [3] | Ki (Adenosine receptor A3) | Ki (Adenosine receptor A2a [4]) | Ki (Adenosine receptor A1) | further results
CCCCC(=O)Nc1nc(-c2ccccc2)cc(-c2ccccc2)n1 | 0% | 23% | – | – | 27.6 nM (antagonist) | –
CC(C)(C)CC(=O)Nc1cc(-c2ccccc2)nc(-c2ccccc2)n1 | 32% | 39% | – | – | – | Activity [6]: 4%
CC(C)CC(=O)Nc1nc(-c2ccccc2)cc(-c2ccccc2)n1 | 42% | 23% | – | – | 25.1 nM (antagonist) | –
O=C(Nc1cc(-c2ccccc2)nc(-c2ccccc2)n1)C1CCCC1 | – | – | 170 nM (antagonist) | 196 nM (antagonist) | – | Activity [7]: 60%; Activity ([6]; filed as antagonist): 52%; Activity [8]: Antagonist
O=C(Nc1nc(-c2ccccc2)cc(-c2ccccc2)n1)c1ccc(Cl)c(Cl)c1 | 0% | 30% | – | – | – | Activity [1]: 0%
CCC(=O)Nc1nc(-c2ccccc2)cc(-c2ccccc2)n1 | – | – | 547 nM (antagonist) | 893 nM (antagonist) | 46.4 nM (antagonist) | –
CC(C)C(=O)Nc1nc(-c2ccccc2)cc(-c2ccccc2)n1 | 44% | 45% | – | – | 8.87 nM (antagonist) | Activity ([6]; filed as antagonist): 79%
CCCC(=O)Nc1nc(-c2ccccc2)cc(-c2ccccc2)n1 | 7% | 38% | – | – | 3.7 nM (antagonist) | Activity ([6]; filed as antagonist): 54%
CC(C)C(=O)Nc1cc(-c2ccccc2)nc(-c2ccccc2)n1 | – | – | 267 nM (antagonist) | 376 nM (antagonist) | – | Selectivity ratio [5]: 24
O=C(Nc1nc(-c2ccccc2)cc(-c2ccccc2)n1)c1cccc(Cl)c1 | 22% | 41% | – | – | 368 nM (antagonist) | –
CCC(CC)C(=O)Nc1cc(-c2ccccc2)nc(-c2ccccc2)n1 | – | 57% | – | 381 nM (antagonist) | – | Activity ([6]; filed as antagonist): 72%
O=C(Nc1nc(-c2ccccc2)cc(-c2ccccc2)n1)c1ccccc1 | 5% | 38% | – | – | 309 nM (antagonist) | –
CCC(C)C(=O)Nc1cc(-c2ccccc2)nc(-c2ccccc2)n1 (centres undefined) | – | – | 147 nM (antagonist) | 899 nM (antagonist) | – | Activity [7]: 60%; Activity [6]: 44%; Activity [8]: Antagonist
O=C(Nc1cc(-c2ccccc2)nc(-c2ccccc2)n1)C1CC1 | – | – | 25 nM (antagonist) | 189 nM (antagonist) | 7.58 nM (antagonist) | –
O=C(Nc1cc(-c2ccccc2)nc(-c2ccccc2)n1)C1CCC1 | – | – | 178 nM (antagonist) | 179 nM (antagonist) | – | Activity ([6]; filed as antagonist): 74%
CC(=O)Nc1cc(-c2ccccc2)nc(-c2ccccc2)n1 | – | – | 6.88 nM (antagonist) | 489 nM (antagonist) | – | –
COc1ccc(C(=O)Nc2nc(-c3ccccc3)cc(-c3ccccc3)n2)cc1 | 45% | 41% | – | – | – | Activity [1]: 31%
O=C(Nc1nc(-c2ccccc2)cc(-c2ccccc2)n1)C1CC1 | – | – | 676 nM (antagonist) | 228 nM (antagonist) | 24.9 nM (antagonist) | –
